Source: ChEMBL document CHEMBL1268917, “Synthesis and biological evaluation of radio-iodinated benzimidazoles as SPECT imaging agents for NR2B subtype of NMDA receptor” (Bioorg Med Chem, 2010)

Legend:
Format in all cases: ADME, organism-based
Liver [1] = test: Biodistribution in ddY mouse liver assessed per gram of tissue at 14.8 kBq, iv after 360 mins; conditions: in vivo, 6 h
Outline: (§1)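 Killed at set times after injection; organs and blood removed, weighed, gamma counted. Data as % injected dose per gram tissue, mean SD, n = 5–6.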

Kidney [2] = test: Biodistribution in ddY mouse kidney assessed per gram of tissue at 14.8 kBq, iv after 360 mins; conditions: in vivo, 6 h; outline: as §1
Intestine [3] = test: Biodistribution in ddY mouse intestine assessed per gram of tissue at 14.8 kBq, iv after 360 mins; conditions: in vivo, 6 h; outline: as §1
Stomach [4] = test: Biodistribution in ddY mouse stomach assessed per gram of tissue at 14.8 kBq, iv after 360 mins; conditions: in vivo, 6 h
Outline: (§2)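 Radioiodinated tracer (14.8 kBq) injected via tail vein into male ddY mice (6 weeks, 30–35 g). Organs removed at set times after injection, weighed and gamma-counted; uptake expressed as % injected dose per gram tissue, mean ± SD, n = 5–6.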

Spleen [5] = test: Biodistribution in ddY mouse spleen assessed per gram of tissue at 14.8 kBq, iv after 360 mins; conditions: in vivo, 6 h; outline: as §2
Pancreas [6] = test: Biodistribution in ddY mouse pancreas assessed per gram of tissue at 14.8 kBq, iv after 360 mins; conditions: in vivo, 6 h; outline: as §2
Heart [7] = test: Biodistribution in ddY mouse heart assessed per gram of tissue at 14.8 kBq, iv after 360 mins; conditions: in vivo, 6 h; outline: as §1
Lung [8] = test: Biodistribution in ddY mouse lung assessed per gram of tissue at 14.8 kBq, iv after 360 mins; conditions: in vivo, 6 h; outline: as §2
Brain [9] = test: Biodistribution in ddY mouse brain assessed per gram of tissue at 14.8 kBq, iv after 360 mins; conditions: in vivo, 6 h; outline: as §1
Liver [10] = test: Biodistribution in ddY mouse liver assessed per gram of tissue at 14.8 kBq, iv after 180 mins; conditions: in vivo, 3 h; outline: as §1
Kidney [11] = test: Biodistribution in ddY mouse kidney assessed per gram of tissue at 14.8 kBq, iv after 180 mins; conditions: in vivo, 3 h; outline: as §1
Intestine [12] = test: Biodistribution in ddY mouse intestine assessed per gram of tissue at 14.8 kBq, iv after 180 mins; conditions: in vivo, 3 h; outline: as §1
Stomach [13] = test: Biodistribution in ddY mouse stomach assessed per gram of tissue at 14.8 kBq, iv after 180 mins; conditions: in vivo, 3 h; outline: as §2
Spleen [14] = test: Biodistribution in ddY mouse spleen assessed per gram of tissue at 14.8 kBq, iv after 180 mins; conditions: in vivo, 3 h; outline: as §2
Pancreas [15] = test: Biodistribution in ddY mouse pancreas assessed per gram of tissue at 14.8 kBq, iv after 180 mins; conditions: in vivo, 3 h; outline: as §2
Heart [16] = test: Biodistribution in ddY mouse heart assessed per gram of tissue at 14.8 kBq, iv after 180 mins; conditions: in vivo, 3 h; outline: as §1
Lung [17] = test: Biodistribution in ddY mouse lung assessed per gram of tissue at 14.8 kBq, iv after 180 mins; conditions: in vivo, 3 h; outline: as §2
Brain [18] = test: Biodistribution in ddY mouse brain assessed per gram of tissue at 14.8 kBq, iv after 180 mins; conditions: in vivo, 3 h; outline: as §1
Blood [19] = test: Biodistribution in ddY mouse blood assessed per gram of tissue at 14.8 kBq, iv after 360 mins; conditions: in vivo, 6 h; outline: as §1
Blood [20] = test: Biodistribution in ddY mouse blood assessed per gram of tissue at 14.8 kBq, iv after 0.5 mins; conditions: in vivo; outline: as §1
Liver [21] = test: Biodistribution in ddY mouse liver assessed per gram of tissue at 14.8 kBq, iv after 0.5 mins; conditions: in vivo; outline: as §1
Kidney [22] = test: Biodistribution in ddY mouse kidney assessed per gram of tissue at 14.8 kBq, iv after 0.5 mins; conditions: in vivo; outline: as §1
Intestine [23] = test: Biodistribution in ddY mouse intestine assessed per gram of tissue at 14.8 kBq, iv after 0.5 mins; conditions: in vivo; outline: as §1
Stomach [24] = test: Biodistribution in ddY mouse stomach assessed per gram of tissue at 14.8 kBq, iv after 0.5 mins; conditions: in vivo; outline: as §2
Spleen [25] = test: Biodistribution in ddY mouse spleen assessed per gram of tissue at 14.8 kBq, iv after 0.5 mins; conditions: in vivo; outline: as §2
Pancreas [26] = test: Biodistribution in ddY mouse pancreas assessed per gram of tissue at 14.8 kBq, iv after 0.5 mins; conditions: in vivo; outline: as §2
Heart [27] = test: Biodistribution in ddY mouse heart assessed per gram of tissue at 14.8 kBq, iv after 0.5 mins; conditions: in vivo; outline: as §1
Lung [28] = test: Biodistribution in ddY mouse lung assessed per gram of tissue at 14.8 kBq, iv after 0.5 mins; conditions: in vivo; outline: as §2
Brain [29] = test: Biodistribution in ddY mouse brain assessed per gram of tissue at 14.8 kBq, iv after 0.5 mins; conditions: in vivo; outline: as §1
Blood [30] = test: Biodistribution in ddY mouse blood assessed per gram of tissue at 14.8 kBq, iv after 5 mins; conditions: in vivo; outline: as §1
Liver [31] = test: Biodistribution in ddY mouse liver assessed per gram of tissue at 14.8 kBq, iv after 5 mins; conditions: in vivo; outline: as §1
Kidney [32] = test: Biodistribution in ddY mouse kidney assessed per gram of tissue at 14.8 kBq, iv after 5 mins; conditions: in vivo; outline: as §1
Intestine [33] = test: Biodistribution in ddY mouse intestine assessed per gram of tissue at 14.8 kBq, iv after 5 mins; conditions: in vivo; outline: as §1
Stomach [34] = test: Biodistribution in ddY mouse stomach assessed per gram of tissue at 14.8 kBq, iv after 5 mins; conditions: in vivo; outline: as §2
Spleen [35] = test: Biodistribution in ddY mouse spleen assessed per gram of tissue at 14.8 kBq, iv after 5 mins; conditions: in vivo; outline: as §2
Pancreas [36] = test: Biodistribution in ddY mouse pancreas assessed per gram of tissue at 14.8 kBq, iv after 5 mins; conditions: in vivo; outline: as §2
Heart [37] = test: Biodistribution in ddY mouse heart assessed per gram of tissue at 14.8 kBq, iv after 5 mins; conditions: in vivo; outline: as §1
Lung [38] = test: Biodistribution in ddY mouse lung assessed per gram of tissue at 14.8 kBq, iv after 5 mins; conditions: in vivo; outline: as §2
Brain [39] = test: Biodistribution in ddY mouse brain assessed per gram of tissue at 14.8 kBq, iv after 5 mins; conditions: in vivo; outline: as §1
Blood [40] = test: Biodistribution in ddY mouse blood assessed per gram of tissue at 14.8 kBq, iv after 30 mins; conditions: in vivo, 0.5 h; outline: as §1
Liver [41] = test: Biodistribution in ddY mouse liver assessed per gram of tissue at 14.8 kBq, iv after 30 mins; conditions: in vivo, 0.5 h; outline: as §1
Kidney [42] = test: Biodistribution in ddY mouse kidney assessed per gram of tissue at 14.8 kBq, iv after 30 mins; conditions: in vivo, 0.5 h; outline: as §1
Intestine [43] = test: Biodistribution in ddY mouse intestine assessed per gram of tissue at 14.8 kBq, iv after 30 mins; conditions: in vivo, 0.5 h; outline: as §1
Stomach [44] = test: Biodistribution in ddY mouse stomach assessed per gram of tissue at 14.8 kBq, iv after 30 mins; conditions: in vivo, 0.5 h; outline: as §2
Spleen [45] = test: Biodistribution in ddY mouse spleen assessed per gram of tissue at 14.8 kBq, iv after 30 mins; conditions: in vivo, 0.5 h; outline: as §2
Pancreas [46] = test: Biodistribution in ddY mouse pancreas assessed per gram of tissue at 14.8 kBq, iv after 30 mins; conditions: in vivo, 0.5 h; outline: as §2
Heart [47] = test: Biodistribution in ddY mouse heart assessed per gram of tissue at 14.8 kBq, iv after 30 mins; conditions: in vivo, 0.5 h; outline: as §1
Lung [48] = test: Biodistribution in ddY mouse lung assessed per gram of tissue at 14.8 kBq, iv after 30 mins; conditions: in vivo, 0.5 h; outline: as §2
Brain [49] = test: Biodistribution in ddY mouse brain assessed per gram of tissue at 14.8 kBq, iv after 30 mins; conditions: in vivo, 0.5 h; outline: as §1
Blood [50] = test: Biodistribution in ddY mouse blood assessed per gram of tissue at 14.8 kBq, iv after 60 mins; conditions: in vivo, 1 h; outline: as §1
Liver [51] = test: Biodistribution in ddY mouse liver assessed per gram of tissue at 14.8 kBq, iv after 60 mins; conditions: in vivo, 1 h; outline: as §2
Kidney [52] = test: Biodistribution in ddY mouse kidney assessed per gram of tissue at 14.8 kBq, iv after 60 mins; conditions: in vivo, 1 h; outline: as §1
Intestine [53] = test: Biodistribution in ddY mouse intestine assessed per gram of tissue at 14.8 kBq, iv after 60 mins; conditions: in vivo, 1 h; outline: as §1
Stomach [54] = test: Biodistribution in ddY mouse stomach assessed per gram of tissue at 14.8 kBq, iv after 60 mins; conditions: in vivo, 1 h; outline: as §2
Spleen [55] = test: Biodistribution in ddY mouse spleen assessed per gram of tissue at 14.8 kBq, iv after 60 mins; conditions: in vivo, 1 h; outline: as §2
Pancreas [56] = test: Biodistribution in ddY mouse pancreas assessed per gram of tissue at 14.8 kBq, iv after 60 mins; conditions: in vivo, 1 h; outline: as §2
Heart [57] = test: Biodistribution in ddY mouse heart assessed per gram of tissue at 14.8 kBq, iv after 60 mins; conditions: in vivo, 1 h; outline: as §1
Lung [58] = test: Biodistribution in ddY mouse lung assessed per gram of tissue at 14.8 kBq, iv after 60 mins; conditions: in vivo, 1 h; outline: as §2
Brain [59] = test: Biodistribution in ddY mouse brain assessed per gram of tissue at 14.8 kBq, iv after 60 mins; conditions: in vivo, 1 h; outline: as §1
Blood [60] = test: Biodistribution in ddY mouse blood assessed per gram of tissue at 14.8 kBq, iv after 180 mins; conditions: in vivo, 3 h; outline: as §1

Drug uptake (Liver [1]): 10.93 % ID/g
Drug uptake (Kidney [2]): 10.51 % ID/g
Drug uptake (Intestine [3]): 6.49 % ID/g
Drug uptake (Stomach [4]): 3.56 % ID/g
Drug uptake (Spleen [5]): 1.6 % ID/g
Drug uptake (Pancreas [6]): 3.72 % ID/g
Drug uptake (Heart [7]): 3.62 % ID/g
Drug uptake (Lung [8]): 0.93 % ID/g
Drug uptake (Brain [9]): 0.47 % ID/g
Drug uptake (Liver [10]): 17.81 % ID/g
Drug uptake (Kidney [11]): 15.23 % ID/g
Drug uptake (Intestine [12]): 7.82 % ID/g
Drug uptake (Stomach [13]): 4.04 % ID/g
Drug uptake (Spleen [14]): 2.85 % ID/g
Drug uptake (Pancreas [15]): 5.39 % ID/g
Drug uptake (Heart [16]): 6.93 % ID/g
Drug uptake (Lung [17]): 1.61 % ID/g
Drug uptake (Brain [18]): 0.67 % ID/g
Drug uptake (Blood [19]): 0.36 % ID/g
Drug uptake (Blood [20]): 4.74 % ID/g
Drug uptake (Liver [21]): 4.6 % ID/g
Drug uptake (Kidney [22]): 3.26 % ID/g
Drug uptake (Intestine [23]): 0.55 % ID/g
Drug uptake (Stomach [24]): 0.42 % ID/g
Drug uptake (Spleen [25]): 0.9 % ID/g
Drug uptake (Pancreas [26]): 0.92 % ID/g
Drug uptake (Heart [27]): 9.07 % ID/g
Drug uptake (Lung [28]): 3.82 % ID/g
Drug uptake (Brain [29]): 0.32 % ID/g
Drug uptake (Blood [30]): 0.95 % ID/g
Drug uptake (Liver [31]): 19.35 % ID/g
Drug uptake (Kidney [32]): 10.99 % ID/g
Drug uptake (Intestine [33]): 1.58 % ID/g
Drug uptake (Stomach [34]): 1.28 % ID/g
Drug uptake (Spleen [35]): 3.19 % ID/g
Drug uptake (Pancreas [36]): 3.09 % ID/g
Drug uptake (Heart [37]): 5.83 % ID/g
Drug uptake (Lung [38]): 3.52 % ID/g
Drug uptake (Brain [39]): 0.44 % ID/g
Drug uptake (Blood [40]): 0.53 % ID/g
Drug uptake (Liver [41]): 16.67 % ID/g
Drug uptake (Kidney [42]): 8.79 % ID/g
Drug uptake (Intestine [43]): 3.07 % ID/g
Drug uptake (Stomach [44]): 2.24 % ID/g
Drug uptake (Spleen [45]): 2.91 % ID/g
Drug uptake (Pancreas [46]): 3.71 % ID/g
Drug uptake (Heart [47]): 4.29 % ID/g
Drug uptake (Lung [48]): 1.86 % ID/g
Drug uptake (Brain [49]): 0.5 % ID/g
Drug uptake (Blood [50]): 0.54 % ID/g
Drug uptake (Liver [51]): 13.74 % ID/g
Drug uptake (Kidney [52]): 8.52 % ID/g
Drug uptake (Intestine [53]): 3.79 % ID/g
Drug uptake (Stomach [54]): 2.4 % ID/g
Drug uptake (Spleen [55]): 2.78 % ID/g
Drug uptake (Pancreas [56]): 4.55 % ID/g
Drug uptake (Heart [57]): 4.35 % ID/g
Drug uptake (Lung [58]): 1.7 % ID/g
Drug uptake (Brain [59]): 0.52 % ID/g
Drug uptake (Blood [60]): 0.55 % ID/g
Compound: CS(=O)(=O)Nc1ccc2nc(CN3CCC(Cc4ccc([125I])cc4)CC3)[nH]c2c1
